According to ChEMBL document CHEMBL1124971, “Cyclization-activated prodrugs. Basic carbamates of 4-hydroxyanisole” (J Med Chem, 1990):

Key:
[1] = Half-life at 37 degree Celsius in aqueous solution at pH 7.4; type: ADME
Summary of the method: (§1)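 Carbamate hydrochloride salt (about 0.5 mg) taken up in buffer pre-warmed to 37 °C, final about 1 mM, and held at 37 °C. Samples were injected straight onto C-18 reverse-phase HPLC at intervals, or quenched in 1 N HCl first. Carbamate and 4-methoxyphenol were read at 220 nm. Half-life is the time to 50% conversion, fitted by first-order kinetics. Each value is the mean of at least two separate runs.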

[2] = Half-life at 37 degree Celsius in aqueous solution at pH 5.2; type: ADME; summary of the method: as §1
[3] = Half-life at 37 degree Celsius in aqueous solution at pH 6.8; type: ADME; summary of the method: as §1
[4] = Half-life at 37 degree Centigrade, towards Murine plasma esterases at pH 7.4; type: ADME; conditions: mouse
Summary of the method: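 Carbamate HCl salt dissolved in dilute H3PO4, then added to fresh murine plasma with pH 7.4 phosphate buffer (plasma:buffer 1.6:0.40) at 37 °C, final 5×10^-4 M. pH held at 7.4 by pH-stat. Aliquots taken at intervals were quenched in 7% HClO4 and centrifuged, and the supernatant was analysed.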

[5] = Half-life at 37 degree Celsius in aqueous solution at pH 4.2; type: ADME; summary of the method: as §1
[6] = Half-life at 37 degree Centigrade, in aqueous solution at pH 7.4; type: ADME; summary of the method: as §1
[7] = pKa of the compound; type: physicochemical

Row | SMILES | half-life [1] [h] | pKa [7] | other results
1 | COc1ccc(OC(=O)N(C)CCN(C)C)cc1.Cl | 0.66 | – | –
2 | CNCCN(C)C(=O)Oc1ccc(OC)cc1.Cl | – | – | half-life [2]: 57.8 h; half-life [3]: 2.33 h; half-life [4]: 0.933 h; half-life [5]: > 360 h; half-life [6]: 0.605 h
3 | COc1ccc(OC(=O)NCCN)cc1.Cl | 12.1 | 8.65 | –
4 | CNCCNC(=O)Oc1ccc(OC)cc1.Cl | 5.58 | – | –
5 | COc1ccc(OC(=O)N(C)CCN)cc1.Cl | 5.07 | 8.9 | –
6 | CCNCCN(CC)C(=O)Oc1ccc(OC)cc1.Cl | 1.97 | – | –
7 | CNCCOC(=O)Oc1ccc(OC)cc1.Cl | < 0.005 | – | –
8 | CNCCCN(C)C(=O)Oc1ccc(OC)cc1.Cl | 15.7 | – | –
9 | COc1ccc(OC(=O)NCCCN)cc1.Cl | 15.2 | 9.6 | –
